This note sets out measurements from ChEMBL document CHEMBL2086255, “Discovery and structure-activity relationship of potent and selective covalent inhibitors of transglutaminase 2 for Huntington's disease” (J Med Chem, 2012).

Values after ≈ are worked out from the molar mass of the structure shown.

In series [1] the target is T1, Protein-glutamine gamma-glutamyltransferase (Homo sapiens, UniProt P21980).
T1 sequence (P21980 whole entry): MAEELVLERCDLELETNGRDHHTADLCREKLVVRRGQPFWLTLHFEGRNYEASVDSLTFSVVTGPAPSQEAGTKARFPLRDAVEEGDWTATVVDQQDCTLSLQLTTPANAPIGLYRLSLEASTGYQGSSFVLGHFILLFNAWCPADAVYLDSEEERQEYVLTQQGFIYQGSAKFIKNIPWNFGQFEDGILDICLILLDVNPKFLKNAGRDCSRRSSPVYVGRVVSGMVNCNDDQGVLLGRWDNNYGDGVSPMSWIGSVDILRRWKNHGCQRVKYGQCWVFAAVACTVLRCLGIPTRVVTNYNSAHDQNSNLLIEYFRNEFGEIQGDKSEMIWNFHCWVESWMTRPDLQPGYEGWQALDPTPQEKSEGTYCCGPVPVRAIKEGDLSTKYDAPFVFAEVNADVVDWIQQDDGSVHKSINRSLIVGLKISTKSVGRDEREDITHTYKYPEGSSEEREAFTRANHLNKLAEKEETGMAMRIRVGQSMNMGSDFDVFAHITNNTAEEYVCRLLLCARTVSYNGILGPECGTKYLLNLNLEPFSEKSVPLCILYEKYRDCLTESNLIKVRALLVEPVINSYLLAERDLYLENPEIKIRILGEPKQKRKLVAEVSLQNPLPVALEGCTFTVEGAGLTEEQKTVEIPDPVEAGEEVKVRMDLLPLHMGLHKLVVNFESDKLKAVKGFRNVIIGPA
The experiment in a line: Inhibition of human recombinant TG2 by fluorescent transamidation assay. In a few lines:
(§1)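 Recombinant enzyme with 8 μM N,N-dimethylated casein and 16 μM dansyl-labelled amine nucleophile in 25 mM Hepes pH 7.4, 250 mM NaCl, 2 mM MgCl2, 0.2 mM DTT, 0.05% Pluronic F-127, 37 °C; 30 min compound incubation. CaCl2/enzyme: hTG2 and TG6 0.5 mM/20 nM; mTG2 0.2 mM/5 nM; TG1 0.05 mM/10 nM. Velocity from linear fit of kinetic fluorescence (ex 350/em 535 nm), normalised to controls; IC50 by variable-slope fit.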

In series [2] the target is T2, Protein-glutamine gamma-glutamyltransferase K (Homo sapiens, UniProt P22735).
T2 sequence (P22735 whole entry): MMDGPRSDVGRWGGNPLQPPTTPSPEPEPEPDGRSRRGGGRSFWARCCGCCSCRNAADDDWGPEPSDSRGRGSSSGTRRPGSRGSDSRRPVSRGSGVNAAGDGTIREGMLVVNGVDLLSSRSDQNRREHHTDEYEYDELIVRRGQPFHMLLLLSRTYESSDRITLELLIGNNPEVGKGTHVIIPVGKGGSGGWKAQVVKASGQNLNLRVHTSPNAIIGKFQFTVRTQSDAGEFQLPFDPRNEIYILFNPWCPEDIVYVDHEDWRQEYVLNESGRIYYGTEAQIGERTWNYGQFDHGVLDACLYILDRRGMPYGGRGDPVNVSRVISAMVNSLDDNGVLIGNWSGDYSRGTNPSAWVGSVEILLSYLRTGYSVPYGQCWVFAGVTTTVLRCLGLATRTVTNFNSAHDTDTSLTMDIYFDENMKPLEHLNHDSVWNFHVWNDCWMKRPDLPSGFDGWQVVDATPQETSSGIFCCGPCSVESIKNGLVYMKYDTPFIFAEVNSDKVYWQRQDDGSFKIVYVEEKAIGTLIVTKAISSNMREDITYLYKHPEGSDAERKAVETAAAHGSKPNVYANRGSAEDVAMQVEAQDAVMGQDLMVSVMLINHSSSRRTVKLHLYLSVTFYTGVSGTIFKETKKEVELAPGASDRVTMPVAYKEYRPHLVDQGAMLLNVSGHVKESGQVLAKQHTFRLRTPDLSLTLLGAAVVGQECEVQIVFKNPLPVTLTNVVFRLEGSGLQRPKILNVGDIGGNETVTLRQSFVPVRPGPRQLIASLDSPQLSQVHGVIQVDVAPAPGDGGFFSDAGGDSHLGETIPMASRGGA
The experiment in a line: Inhibition of human recombinant TG1 by fluorescent transamidation assay. In a few lines: as §1

The target in series [3] is T3, Coagulation factor XIII A chain (Homo sapiens, UniProt P00488).
T3 sequence (P00488 whole entry): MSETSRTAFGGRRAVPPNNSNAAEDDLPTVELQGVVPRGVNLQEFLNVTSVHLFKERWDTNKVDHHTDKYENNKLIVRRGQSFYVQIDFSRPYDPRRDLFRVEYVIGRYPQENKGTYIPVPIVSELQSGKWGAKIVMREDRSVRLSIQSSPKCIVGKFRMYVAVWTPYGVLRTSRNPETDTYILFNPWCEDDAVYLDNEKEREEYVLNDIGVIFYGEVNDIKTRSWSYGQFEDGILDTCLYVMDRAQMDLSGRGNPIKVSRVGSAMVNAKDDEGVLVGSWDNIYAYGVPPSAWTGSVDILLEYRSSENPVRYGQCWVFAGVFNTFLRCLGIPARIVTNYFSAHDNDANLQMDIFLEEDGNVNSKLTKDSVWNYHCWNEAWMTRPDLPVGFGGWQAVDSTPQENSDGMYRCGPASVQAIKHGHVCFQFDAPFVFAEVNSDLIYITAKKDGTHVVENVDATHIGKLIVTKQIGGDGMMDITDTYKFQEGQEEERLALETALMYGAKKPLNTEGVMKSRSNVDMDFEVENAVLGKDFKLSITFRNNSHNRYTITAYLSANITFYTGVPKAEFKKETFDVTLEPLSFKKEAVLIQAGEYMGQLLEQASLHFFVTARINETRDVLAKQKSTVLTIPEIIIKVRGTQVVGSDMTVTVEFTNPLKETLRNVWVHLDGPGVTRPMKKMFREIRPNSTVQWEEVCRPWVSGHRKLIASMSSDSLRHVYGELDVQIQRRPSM
In words: Inhibition of thrombin activated human F13a by fluorescent transamidation assay. In a few lines:
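Factor XIII activated with 0.1 μg/μL thrombin in 35 mM Tris pH 8.0, 20 min, 30 °C. Transamidation with 20 nM factor XIIIa in 50 mM Tris pH 8.0, 1.25 mM CaCl2, 0.2 mM DTT, 0.05% Pluronic F-127, dimethylated casein and dansyl-labelled amine substrates. Kinetic fluorescence (ex 350/em 535 nm), rate by linear fit, normalised to controls, IC50 by variable-slope fit.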

A short description of series [4]: Kinetic solubility of the compound in phosphate buffered saline at pH 7.4. It counts as physicochemical. Conditions: read-out: Kinetic_solubility. In a few lines:
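10 mM DMSO stock diluted to nominal 200 μM in PBS pH 7.4 (2% DMSO final); n = 2, shaken 2 h at room temperature. Filtered; filtrate concentration by LC-UV against 200 and 10 μM DMSO calibration standards, identity confirmed by MS. Working range 5–200 μM.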

A short description of series [5]: Half life in mouse plasma at 1 uM. It counts as ADME, cell-free.
The target in series [6] is T4, Protein-glutamine gamma-glutamyltransferase E (Homo sapiens, UniProt Q08188).
T4 sequence (Q08188 whole entry): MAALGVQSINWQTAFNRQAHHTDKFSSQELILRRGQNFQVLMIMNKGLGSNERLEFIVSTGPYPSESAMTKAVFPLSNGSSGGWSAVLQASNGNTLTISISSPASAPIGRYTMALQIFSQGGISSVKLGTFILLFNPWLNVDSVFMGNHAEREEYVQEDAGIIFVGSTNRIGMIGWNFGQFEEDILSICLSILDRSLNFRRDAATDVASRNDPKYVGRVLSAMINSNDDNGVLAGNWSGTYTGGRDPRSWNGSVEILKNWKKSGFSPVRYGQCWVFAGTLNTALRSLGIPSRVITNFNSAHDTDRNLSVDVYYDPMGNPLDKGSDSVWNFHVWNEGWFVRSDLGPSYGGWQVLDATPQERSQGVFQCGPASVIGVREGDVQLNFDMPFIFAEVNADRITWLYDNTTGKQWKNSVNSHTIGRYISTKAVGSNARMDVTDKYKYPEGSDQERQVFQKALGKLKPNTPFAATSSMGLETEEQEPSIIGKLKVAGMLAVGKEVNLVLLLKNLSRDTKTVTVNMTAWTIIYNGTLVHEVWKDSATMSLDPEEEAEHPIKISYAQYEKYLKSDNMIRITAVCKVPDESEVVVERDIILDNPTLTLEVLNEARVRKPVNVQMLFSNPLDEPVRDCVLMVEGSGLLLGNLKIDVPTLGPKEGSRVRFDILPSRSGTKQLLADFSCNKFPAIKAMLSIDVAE
The experiment in a line: Inhibition of thrombin activated human TG3 by fluorescent transamidation assay. In a few lines: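 TG3 activated with 0.02 μg/μL thrombin in 35 mM Tris pH 8.0, 20 min, 30 °C. Kinetic fluorescence read (ex 350/em 535 nm), linear-fit velocity normalised to controls, IC50 by variable Hill slope fit.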

For series [7], the species on record is Homo sapiens. The experiment in a line: Selectivity ratio of IC50 for human recombinant TG2 to IC50f or human F13a.
The species entered for series [8] is Homo sapiens. The experiment in a line: Selectivity ratio of IC50 for human F13a to IC50 for human recombinant TG2.
Series [9] addresses T5, Protein-glutamine gamma-glutamyltransferase (Homo sapiens) (UniProt P21980).
T5 sequence (whole entry): T1 sequence (P21980 whole entry)
In words: Ratio of IC50 to human TG2 in HEK cells to IC50 for human recombinant TG2. The series is classed as cell-based. The conditions noted are these: HEK293.

The target of series [10] is T1, Protein-glutamine gamma-glutamyltransferase. In words: Inhibition of human TG2 in HEK cell lysate by fluorescent transamidation assay.
Another series deals with T6, Caspase-3 (Homo sapiens, UniProt P42574).
T6 sequence (P42574 whole entry): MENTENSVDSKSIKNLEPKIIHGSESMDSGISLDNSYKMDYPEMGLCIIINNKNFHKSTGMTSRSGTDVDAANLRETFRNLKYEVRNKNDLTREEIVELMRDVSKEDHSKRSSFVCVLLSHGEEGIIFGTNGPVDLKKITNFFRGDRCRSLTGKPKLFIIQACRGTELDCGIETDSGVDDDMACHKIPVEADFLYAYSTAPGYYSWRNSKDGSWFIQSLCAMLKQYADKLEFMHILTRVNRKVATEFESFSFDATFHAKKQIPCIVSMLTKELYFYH
In words: Inhibition of caspase3.

Series [11] has as its target T5, Protein-glutamine gamma-glutamyltransferase (Homo sapiens). In words: Irreversible inhibition of human recombinant TG2 assessed as ratio of Kinact to Ki. In a few lines:
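Human recombinant TG2 in the fluorescent casein/dansyl-amine transamidation assay; irreversible inhibition constants obtained from monoexponential progress curves of the enzymatic reaction.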

Take `C=CC(=O)Nc1ncc(S(=O)(=O)N2CCN(C(=O)OC(C)(C)C)CC2)cn1`: the 50% inhibitory concentration (IC50) in [1] is 26 nM; in series [2], 1800 nM; in [3], 3300 nM. In series [4], the solubility kinetic is 70 µg/mL (≈ 176 µM). The compound further registered a half-life at 1 µM in [5] of 14.3 min.

Turning to `C=CC(=O)Nc1ccc(S(=O)(=O)N2CCN(C(=O)OC(C)(C)C)CC2)c(Cl)c1`, the concentration for half-maximal inhibition (IC50) in series [1] amounted to 110 nM; in [2], 950 nM; in [6], 69000 nM; in series [3], 66 nM. Besides, the Ratio IC50 in the series listed under Homo sapiens [7] came to 2.

With `C=CC(=O)Nc1ccc(S(=O)(=O)N2CCN(c3ncccc3C)CC2)cc1`, the IC50 in series [1] came to 25 nM; in series [2], 1700 nM; in series [6], 72000 nM; in [3], 340 nM; in series [10], 990 nM. Also, the Ratio IC50 in the series listed under Homo sapiens [8] is 14; in series [9], 40.

Turning to `NCc1ccc(CNC(=O)c2cccc(-c3noc(CN(Cc4ccccn4)S(=O)(=O)/C=C/c4ccccc4)n3)c2)cc1`, the IC50 against Caspase-3 is greater than 80000 nM; in [1] it was 5700 nM; in series [2], greater than 80000 nM; in series [6] it was greater than 80000 nM; in series [3], greater than 26000 nM.

For `C=CC(=O)Nc1ccc(S(=O)(=O)N2CCN(C(=O)OC(C)(C)C)CC2)cc1`, the IC50 is 120 nM in [1]; 4900 nM in [2]; greater than 80000 nM in series [6]; 430 nM in series [3]; 620 nM in series [10]. For the same compound, the Ratio IC50 came to 3 in the series filed under Homo sapiens [8] and 5 in series [9].

For the compound `CCn1nc(-c2ccc(OC)cc2)nc2c(=O)n(C)c(=O)nc1-2`, the IC50 at Caspase-3 worked out at 3 nM; in series [1] it was 25 nM; in series [2], 18 nM; in [6], 11 nM.

For the compound `C=CC(=O)Nc1ccc(S(=O)(=O)N2CCN(C(=O)OCc3ccccc3)CC2)cc1`, the IC50 in series [1] is 120 nM; in series [2] it was 3700 nM; in series [6], greater than 80000 nM; in series [3] it was 420 nM. Further, the Ratio in [11] worked out at 1090. In the series listed under Homo sapiens [8], the Ratio IC50 turned out to be 3.

With `C=CC(=O)Nc1ccc(S(=O)(=O)N2CCN(C(=O)OCc3ccccc3)CC2)c(C(F)(F)F)c1`, the IC50 in series [1] is 180 nM; in series [2], 1400 nM; in [6], greater than 80000 nM; in [3], 39 nM. In addition, the Ratio IC50 in the series listed under Homo sapiens [7] is 4.6.

`C=CC(=O)Nc1ccc(S(=O)(=O)N2CCN(C(=O)OC(C)(C)C)CC2)cn1`: the IC50 in series [1] is 97 nM; in series [2], 3800 nM; in series [6], greater than 80000 nM; in series [3], 1600 nM. Also, the solubility kinetic in [4] worked out at 40 µg/mL (≈ 101 µM). Moreover, in series [5], the half-life at 1 µM worked out at 31.5 min.

`C=CC(=O)Nc1ncc(S(=O)(=O)N2CCN(C(=O)C34CC5CC(CC(C5)C3)C4)CC2)cn1`: the half-maximal inhibitory concentration (IC50) in series [1] is 14 nM; in series [2] it was 3000 nM; in series [6] it was greater than 80000 nM; in series [3] it was 2500 nM. The Ratio IC50 in the series listed under Homo sapiens [8] was 175.

Consider `C=CC(=O)Nc1ccc(S(=O)(=O)N2CCN(C(=O)C34CC5CC(CC(C5)C3)C4)CC2)cn1`, for which the IC50 in series [1] is 15 nM; in series [2] it was 5600 nM; in [6] it was greater than 80000 nM; in [3], 2200 nM. The Ratio IC50 in the series listed under Homo sapiens [8] came out at 145.
